pIC50: −log10 of the molar value.
Legend:
Cholinesterase [1] = target: T1, Cholinesterase (Homo sapiens, UniProt P06276); test: Inhibition of BuChE (unknown origin) at 10 uM by spectrophotometric analysis based Ellman's assay
Procedure, shortened: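 Ellman colorimetric assay of BuChE activity, with each compound tested at a single 10 μM concentration. […] Activity is reported as percent inhibition.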

Cholinesterase [2] = target: T1, Cholinesterase; test: Inhibition of BuChE (unknown origin) by spectrophotometric analysis based Ellman's assay
[3] = Antioxidant activity assessed as DPPH radical scavenging activity at 10 uM; type: functional
[4] = target: Amyloid-beta precursor protein (Homo sapiens) (UniProt P05067); test: Inhibition of human amyloid-beta (1 to 42 residues) oligomer at 1:1 protein to compound ratio after 2 hrs by ELISA; conditions: concentration not given here
Amyloid-beta precursor protein (Homo sapiens), sequence (P05067 whole entry, the tested form may be a part): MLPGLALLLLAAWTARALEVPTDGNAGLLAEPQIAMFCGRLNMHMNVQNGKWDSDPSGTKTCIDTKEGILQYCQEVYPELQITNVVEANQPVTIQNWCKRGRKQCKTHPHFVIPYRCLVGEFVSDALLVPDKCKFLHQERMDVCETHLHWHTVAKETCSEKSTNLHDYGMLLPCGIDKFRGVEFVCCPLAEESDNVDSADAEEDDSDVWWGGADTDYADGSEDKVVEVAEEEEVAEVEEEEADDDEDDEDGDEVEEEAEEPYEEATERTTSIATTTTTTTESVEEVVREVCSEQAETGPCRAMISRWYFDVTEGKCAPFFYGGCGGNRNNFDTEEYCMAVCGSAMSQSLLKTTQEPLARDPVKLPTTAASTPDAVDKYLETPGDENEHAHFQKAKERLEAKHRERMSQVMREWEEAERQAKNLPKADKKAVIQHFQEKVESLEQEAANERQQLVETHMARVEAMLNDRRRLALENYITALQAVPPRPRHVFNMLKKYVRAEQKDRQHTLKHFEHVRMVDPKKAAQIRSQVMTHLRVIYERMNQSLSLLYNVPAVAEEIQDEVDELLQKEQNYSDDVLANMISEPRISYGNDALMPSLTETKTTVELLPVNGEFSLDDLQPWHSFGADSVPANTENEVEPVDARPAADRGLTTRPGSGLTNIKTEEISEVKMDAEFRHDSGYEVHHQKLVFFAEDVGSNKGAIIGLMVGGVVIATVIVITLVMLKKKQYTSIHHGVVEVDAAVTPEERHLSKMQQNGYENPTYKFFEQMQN

[5] = Antioxidant activity assessed as ABTS free radical scavenging activity at 10 uM; type: functional
[6] = target: Amyloid-beta precursor protein (Homo sapiens) (UniProt P05067); test: Inhibition of human amyloid-beta (1 to 42 residues) fibril at 1:1 protein to compound ratio after 2 hrs by ELISA; conditions: concentration not given here
[7] = Antioxidant activity assessed as inhibition of peroxyl radical-induced oxidation at 10 uM by ORAC assay; type: functional; design: scale not given: the % may be the effect or the level left

T1 sequence (P06276 whole entry): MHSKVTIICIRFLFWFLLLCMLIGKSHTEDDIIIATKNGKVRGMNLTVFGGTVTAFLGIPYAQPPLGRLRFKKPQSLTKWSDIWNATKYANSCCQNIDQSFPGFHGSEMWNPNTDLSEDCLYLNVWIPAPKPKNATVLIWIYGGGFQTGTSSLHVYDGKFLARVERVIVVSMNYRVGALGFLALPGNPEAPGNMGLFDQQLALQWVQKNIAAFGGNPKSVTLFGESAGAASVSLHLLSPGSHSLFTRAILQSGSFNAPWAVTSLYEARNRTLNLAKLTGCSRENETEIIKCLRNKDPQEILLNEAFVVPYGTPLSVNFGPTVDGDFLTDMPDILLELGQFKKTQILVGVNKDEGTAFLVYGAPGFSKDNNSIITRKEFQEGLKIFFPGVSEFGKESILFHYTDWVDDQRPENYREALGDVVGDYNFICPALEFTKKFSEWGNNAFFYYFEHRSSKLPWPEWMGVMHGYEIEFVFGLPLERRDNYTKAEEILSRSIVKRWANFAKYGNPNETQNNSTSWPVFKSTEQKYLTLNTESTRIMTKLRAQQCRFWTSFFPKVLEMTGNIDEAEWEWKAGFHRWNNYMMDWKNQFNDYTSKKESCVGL

| Structure (SMILES) | inhibition (Cholinesterase [1]) [%] | pIC50 (Cholinesterase [2]) | Activity [3] [%] | inhibition [4] [%] | Activity [5] [%] | inhibition [6] [%] | Activity [7] [%] |
| --- | --- | --- | --- | --- | --- | --- | --- |
| COc1ccc2[nH]c3c(C(=O)c4ccc(C(F)(F)F)cc4)nccc3c2c1 | 46 | 5.85 | 2 | 84 | 3 | -5 | 5 |
| Cc1ccccc1-c1nccc2c1[nH]c1ccccc12 | 7 | < 5.00 | 0 | 45 | 15 | 17 | 58 |
| Cc1ccc2[nH]c3c(-c4ccc(C(F)(F)F)cc4)nccc3c2c1 |  |  |  | 82 |  | 34 |  |
| COc1ccc2[nH]c3c(-c4ccc(C)cc4)nccc3c2c1 | 32 | < 5.00 | -12 | 63 | 13 | 10 | 28 |
| COc1ccc2[nH]c3c(C(=O)c4ccc(F)cc4)nccc3c2c1 | 1 | < 5.00 | -4 | 82 | 5 | 6 | 5 |
| Cc1ccc2[nH]c3c(-c4ccccc4)nccc3c2c1 | 54 | 5.51 | 2 | 6 | 10 | -7 | 10 |
| c1ccc2c(-c3nccc4c3[nH]c3ccccc34)cccc2c1 | 95 | 6.66 | -6 | 58 | 14 | 39 | 0 |
| c1ccc(-c2nccc3c2[nH]c2ccccc23)cc1 | 46 | < 5.00 | -7 | 79 | 12 | -4 | 10 |
| O=C1O[C@H]([C@@H](O)CO)C(O)=C1O |  |  | 15 |  | 28 |  | 15 |
| COc1ccc2[nH]c3c(-c4ccc(F)cc4)nccc3c2c1 | 34 | < 5.00 | -13 |  | 15 | 12 | 41 |
| Fc1ccc(-c2nccc3c2[nH]c2ccccc23)cc1 | 79 | 5.37 | -3 | 22 | 22 | 37 | 54 |
| O=C(c1ccc(C(F)(F)F)cc1)c1nccc2c1[nH]c1ccccc12 | 69 | 5.89 | -1 |  | 7 | 11 | -10 |
| Cc1c(C)c2c(c(C)c1O)CCC(C)(C(=O)O)O2 (stereo not given) |  |  | 23 |  | 26 |  | 90 |
| O=C(c1ccccc1)c1nccc2c1[nH]c1ccccc12 | 11 | < 5.00 | -3 |  | 6 | 20 | 6 |
| COc1ccc2[nH]c3c(-c4ccccc4)nccc3c2c1 | 64 | 5.35 | -6 | 58 | 16 | 19 | 35 |
| c1ccc2c(c1)[nH]c1c(C3CCCCC3)nccc12 |  |  |  | 30 |  |  |  |
